Assay outcomes from PubChem.
hERG rescue = hERG (human) protection from proarrhythmic block; Q12809; CHO-hERG, FluxOR thallium flux, dofetilide IC70 present; activation (rescue from dofetilide block), less the hit threshold, % at 10 µM; 310,000 compounds, 0.51% hits; AID 1511;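 active = activation above the mean of controls blocked by dofetilide plus 5 SD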;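 also: thallium influx through hERG after potassium depolarization seen as dye fluorescence rise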
KCNQ1 inh = inhibitors of human KCNQ1 potassium channel | P51787 | CHO-K1 KCNQ1, FluxOR thallium flux fluorescence; stronger effect = higher value | B-score at 10 µM | 310,000 compounds, 1.3% hits;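 active = compounds whose thallium flux B-score, printed positive for inhibition, exceeds three library SD while starting fluorescence stays within three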;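 also: channel opened by potassium depolarization with thallium stimulus after 20 min compound exposure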
KCNK9 block = inhibitors of human KCNK9 two-pore domain potassium channel. Q9NPC2. HEK293 KCNK9, FluxOR thallium flux fluorescence; stronger effect = lower value. B-score at 10 µM. 310,000 compounds, 1.2% hits. AID 488922;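 active = ratio B-score over 3 SD below the library mean, with starting fluorescence within 5 SD of its mean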;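 also: negative B-score means less thallium flux so channel inhibition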
Kir21 inh = Kir2.1 (mouse) channel inhibition. P35561. HEK293-Kir2.1, FluxOR thallium flux fluorescence; stronger effect = lower value. B-score at 10 µM. 310,000 compounds, 0.85% hits. AID 1672;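 active = fluorescence ratio B-score at or below minus 3 SD of library scores, with starting-brightness B-score within 2 SD, cut at about -4.2 in these data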;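 also: channel flux triggered by added potassium and thallium sulfate stimulus; B-score of peak minus minimum fluorescence over baseline after thallium stimulus; more negative B-score means stronger Kir2.1 block with less thallium influx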
KCNK3 block = human KCNK3 channel inhibition, primary screen. O14649. CHO-KCNK3 thallium flux, FluxOR fluorescence; stronger effect = lower value. B-score at 10 µM. 340,000 compounds, 0.84% hits. AID 602410;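 active = B-score under library mean minus 4 SD, starting fluorescence ratio at most library mean plus 5 SD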;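 also: more negative B-score means stronger inhibition of thallium flux through KCNK3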
Target sequence (O14649 whole entry, looked up): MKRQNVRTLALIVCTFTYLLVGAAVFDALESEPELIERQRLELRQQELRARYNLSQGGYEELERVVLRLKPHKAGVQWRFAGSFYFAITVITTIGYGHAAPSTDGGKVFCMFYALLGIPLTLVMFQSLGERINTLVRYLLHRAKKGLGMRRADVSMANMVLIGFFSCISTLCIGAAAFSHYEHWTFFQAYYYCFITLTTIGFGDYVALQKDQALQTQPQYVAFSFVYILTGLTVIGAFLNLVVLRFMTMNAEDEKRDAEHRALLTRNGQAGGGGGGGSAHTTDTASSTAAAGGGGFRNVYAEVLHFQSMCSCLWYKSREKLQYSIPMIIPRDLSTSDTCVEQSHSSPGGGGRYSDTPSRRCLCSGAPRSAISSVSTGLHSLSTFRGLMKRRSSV
KCNQ1 act = human KCNQ1 channel potentiation or activation | P51787 | CHO-K1 KCNQ1, thallium flux FluxOR fluorescence; stronger effect = higher value | B-score at 10 µM | 310,000 compounds, 0.35% hits;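 active = fluorescence ratio B-score, a plate-corrected score, at least three library SD, with initial intensity B-score within 5 SD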
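Assay system: CHO-K1 cells stably expressing KCNQ1. Medium: assay buffer for compound exposure, DMSO matched across wells. Timing: 37 °C overnight plating, 90-min dark dye load, 20-min compound pretreatment. Signal: kinetic FluxOR fluorescence, 10 s baseline plus 110 s post-stimulus.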
Hits are given with their value; i = inactive; nt = no result given. In the library only some 3.8% were active in any assay of this set; here they are far more common.

SMILES	hERG rescue	KCNQ1 inh	KCNK9 block	Kir21 inh	KCNK3 block	KCNQ1 act
CCN(CC(=O)Nc1c(F)cccc1F)C(=O)c1cccnc1Sc1ccccc1	i	i	i	i	i	i
CCN1CCN(S(=O)(=O)c2ccc(Cl)c(C(=O)NCCc3ccccc3)c2)CC1	i	i	i	i	i	i
CC(Oc1ccc(Cl)cc1)C(=O)Nc1sccc1C(N)=O (stereo not drawn)	6.6	i	i	i	i	i
Cc1ccc(N/C(N)=N/c2nc(C)cc(C)n2)cc1	i	i	i	i	i	i
O=[N+]([O-])c1ccc(O)c(-c2cc(C(F)(F)F)nc(-c3ccccc3)n2)c1	i	7	i	i	i	i
CSc1cccc(NC(=O)CN2C(=O)c3ccccc3S2(=O)=O)c1	6.5	i	i	i	i	21
C[C@H]1COC2=C1C(=O)C(=O)c1c2ccc2c1CCCC2(C)C	i	i	i	-5.4	-8.7	i
OCC(O)[C@@H](O[C@H]1O[C@H](CO)[C@@H](O)[C@H](O)[C@H]1O)[C@H](O)[C@@H](O)CO (stereo partly drawn)	i	i	i	i	i	i
CCOc1cc2c(cc1O)C(=NOC)CC1C2CCC2(C)C(O)CCC12 (stereo not drawn)	nt	nt	nt	nt	i	nt
CCC(Oc1ccccc1)C(=O)Nc1ccccc1OC (stereo not drawn)	i	i	i	i	i	i
CC(C)Cn1nc(NC(=O)c2cccs2)c2cc3ccccc3nc21	i	i	-7	i	i	i
CCOc1ccc(NC(=O)CSc2nnc(CNC(=O)c3cccs3)o2)cc1	i	i	i	i	i	i
Cc1ccc(O)c(NC(=O)c2cccc(NC(=O)c3ccco3)c2)c1	i	i	-6.9	i	-9.4	i
O=C(Nc1nc(-c2cccs2)cs1)c1ccc(S(=O)(=O)N2CCCCC2)cc1	i	6	i	i	i	i
CCOC(=O)c1c(SC)[nH]c2c(Cl)cccc2c1=O	i	i	i	i	i	i
O=C(Nc1ccc(Cl)c(Cl)c1)c1ccncc1	i	i	i	i	i	i
Cc1ccc(NC(=O)/C=C/C(=O)O)c(NC(=O)c2ccccc2)c1	i	i	i	i	i	i
O=c1c2ccccc2nc(SCc2nnc(-c3ccccc3Br)o2)n1Cc1ccco1	i	i	i	i	i	i
CNS(=O)(=O)c1ccc(C(=O)NCC(=O)NC(C)c2cccs2)cc1 (stereo not drawn)	nt	nt	nt	nt	i	nt
CCCN1CCC(=O)N(CCOc2ccccc2)CC1	i	i	i	i	i	i
O=C1C2C3C=CC(C4CC34)C2C(=O)N1c1cccc2ccccc12 (stereo not drawn)	i	i	i	i	i	i
CCc1nc(C)cn1S(=O)(=O)c1cc(C)c(OC)cc1C	i	i	i	-5.2	i	i
O=C(OCCCOC(=O)c1ccc(O)cc1)c1ccc(O)cc1	i	i	i	-4.9	i	i
COc1cc(/C=C2\C(=N)N3N=C(S(C)(=O)=O)SC3=NC2=O)ccc1OCCOc1ccccc1C	i	6	i	i	i	i
Cc1cc(OCC(=O)N(C)Cc2ccccc2)ccc1Cl	i	i	i	i	i	i
SMILES	hERG rescue	KCNQ1 inh	KCNK9 block	Kir21 inh	KCNK3 block	KCNQ1 act
CCOC(=O)c1sc(N(Cc2ccccc2)C(=O)COC(=O)c2ccccc2O)nc1C	i	i	-6.74	i	i	i
O=C1C2=C(C(c3ccccc3)=NCCN2)C(c2cccc([N+](=O)[O-])c2)N1c1ccccc1 (stereo not drawn)	i	i	i	i	i	i
CCc1ccc(OCc2ccc(C(=O)O)o2)cc1	5.2	i	i	i	i	i
OC1(c2ccc(Cl)cc2)CN(c2ccccc2)C2=[N+]1CCS2 (stereo not drawn)	i	6	i	i	i	i
O=c1c(C(c2ccccc2)c2c(O)sc3ccccc3c2=O)c(O)sc2ccccc12	i	i	-8.2	i	i	i
CN(C)C(=O)c1cc(Cl)ccc1Sc1cc(Cl)ccc1Cl	i	i	i	-5.43	i	i
Cc1c(C(=O)N2CCN(Cc3ccc4c(c3)OCO4)CC2)sc2ncnc(N3CCN(c4ccccc4F)CC3)c12	i	i	i	i	i	i
COC(=O)C(NC(=O)c1ccc(F)cc1)(Nc1ncc(S(=O)(=O)c2ccc([N+](=O)[O-])cc2)s1)C(F)(F)F (stereo not drawn)	i	7	i	i	i	i
O=[N+]([O-])c1ccc(CN2CCOCCOCCN(Cc3ccc([N+](=O)[O-])cc3)CCOCC2)cc1	i	i	-7.2	i	i	i
CCOc1ccccc1/C=C(/NC(=O)c1ccccc1)C(=O)N1CCCCC1	i	i	i	i	i	i
CC1CN(S(=O)(=O)c2cc(C(=O)N(C)Cc3cccs3)ccc2Cl)CC(C)O1 (stereo not drawn)	nt	nt	nt	nt	i	nt
CCn1nnc2cc(C(=O)Nc3cc(S(C)(=O)=O)ccc3Cl)ccc21	i	i	i	i	i	10
COc1cc(NC(=O)COc2ccc(-n3ccnc3)cc2)cc(OC)c1	i	i	i	i	i	i
CC(=O)N(Cc1c(C)nn(-c2ccccc2)c1Cl)c1ccc(Cl)cc1	i	i	i	-5.1	i	i
O=c1ccn([C@@H]2O[C@H](CNCC3=Cc4cc(O)ccc4OC3)[C@@H](O)[C@H]2O)c(=O)[nH]1	nt	nt	nt	nt	i	nt
O=C(CCc1ccccc1)NNC(=S)NC(=O)c1ccc(Cl)cc1	i	i	i	i	nt	i
CCOc1cc(/C=C2\COc3ccccc3C2=O)ccc1OCC(=O)N(C)C	i	i	i	-4.3	i	i
Cc1ccc(CN(C)CC(=O)NC(C)c2ccccc2)cc1 (stereo not drawn)	i	i	i	-4.3	i	i
CN(c1ccccc1)S(=O)(=O)c1cccc(NC(=O)CSc2nncn2C)c1	i	i	i	i	i	i
COC(=O)c1ccc(Oc2nc(Nc3ccc(C)c(C)c3)nc(N(C)C)n2)cc1	i	6	i	i	i	i
COc1cc(CNCCO)cc(Cl)c1OCc1ccccc1Cl	i	i	i	-7	i	i
O=[N+]([O-])c1ccc(O)c(C=Nc2ccc3c(c2)OCCO3)c1	i	i	i	i	i	i
CC(Cc1cccs1)NC(=O)Nc1ccc(Cl)cc1 (stereo not drawn)	i	i	i	i	i	i
CN(CCOc1ccc(Cl)cc1)CC(O)c1ccccc1 (stereo not drawn)	i	i	i	i	i	i
CN(C)C(=O)c1cc(F)ccc1Sc1cc(Cl)ccc1Cl	i	i	i	-5.8	i	i
SMILES	hERG rescue	KCNQ1 inh	KCNK9 block	Kir21 inh	KCNK3 block	KCNQ1 act
Cc1c(C)n(Cc2ccc(F)cc2)c2ccc(C(=O)NCCCN3CCOCC3)cc12	i	i	i	-4.82	i	i
O[C@@H](c1cc(C(F)(F)F)nc2c(C(F)(F)F)cccc12)[C@H]1CCCCN1	i	i	i	i	i	i
Cc1cc(C(=O)OCC(=O)N(CC(C)C)c2c(N)n(Cc3ccccc3)c(=O)[nH]c2=O)c(C)o1	i	i	i	i	i	i
O=C(Nc1ccccc1)c1ccc(S(=O)(=O)NCc2ccco2)cc1	i	i	i	i	i	i
CCCCN(Cc1cccs1)S(=O)(=O)c1csc(C(N)=O)c1	i	i	i	-7.8	i	i
O=C(CSCSCC(=O)Nc1ccc2c(c1)OCO2)Nc1ccc2c(c1)OCO2	5.0	i	i	i	i	i
